Only some compounds are listed: those with a hit (about 1.7% of all), similar ones and a draw of the others.
HNF4A DNA FP = change in binding of human HNF4 alpha to DNA | P41235 | HNF4a-FITC DNA binding, fluorescence polarization, 1 h | activity change, % at 10 µM | 0.3% of 360,000 active; in the data active = activity change above about 30%, passing the limit was not always enough
TPT1 inhibitor = blocks Candida albicans tRNA 2'-phosphotransferase. recombinant caTPT1, FP RNA substrate dephosphorylation. inhibition, % at 5 µM. 0.81% of 300,000 active. AID 1962;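 active = inhibition above the mean of all tested compounds plus 3 SD, set per screening campaign, cut at about 24% in these data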;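 also: plate controls were DMSO alone for no effect and ferristatin control at 100 nM for full effect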
IDE cell activ = boosts human insulin-degrading enzyme activity in HEK cells; P14735; FAbeta-B cleavage, fluorescence polarization; 0% vehicle, 100% cell-free pure enzyme wells; activation, % at 5.96 µM; 0.073% of 340,000 active;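 active = activation above the mean of all tested compounds plus 3 SD, set per screening campaign, cut at about 17% in these data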
IDE inh = inhibitors of human insulin-degrading enzyme in cells | inhibition, % at 5.59 µM | P14735 | 0.41% of 320,000 active | HEK cells, FAbetaB cleavage, fluorescence polarization | AID 434962;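 active = percent inhibition above the average of all tested compounds plus 3 SD, set per screening campaign, cut at about 16% in these data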;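 also: IDE supplied by intact live HEK cells; FP after avidin binding of uncleaved biotin substrate so inhibition keeps polarization high; 0% = DMSO wells and 100% = 60 µM reference IDE inhibitor Ii1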
CSN inh = CSN deneddylation inhibition | Purified CSN, SCF-Nedd8-OG deneddylation, fluorescence polarization | Q92905 | 0.38% of 360,000 active | inhibition, % at 12.5 µM;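 active = pattern-corrected inhibition above about 35%, with an unprinted fluorescence ratio check between 0.5 and 1.5, limit read from the data, passing the limit was not always enough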;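 also: 0% = enzyme with substrate and 100% = substrate without enzyme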
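assay system = purified human Csn5 enzyme expressed in HEK293T cells | amount = 0.24 nM enzyme | buffer or medium = Tris/NaCl/DTT buffer, pH 7.5 | reagent = 10 nM SCFSkp2-Nedd8OG | compound = one concentration, 12.5 µM, 0.25% DMSO | times = 90 min reaction at room temperature | signal = FP | read-out basis = % inhibition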
Rpn11 block = Rpn11 (human) deubiquitinase inhibition. human 26S proteasome, Ub4-pepOG fluorescence polarization; 20S core pre-blocked with epoxomicin. 0.59% of 360,000 active. AID 588493. inhibition, % at 20 µM. O00487;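 active = inhibition at 20 µM, scaled to each plate's controls, above about 33%, limit read from the data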
CSN deneddyl val = Csn5 (human) deneddylation inhibition, single-concentration validation | shares compounds with CSN inh | Csn5 deneddylation of SCF-Nedd8OG, fluorescence polarization, 90 min | inhibition, % at 16.6 µM | 62% of 540 active; in the data active = inhibition above about 50%;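 also: 0% = DMSO with enzyme and 100% = no enzyme wells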
MMP-2 counter = MMP-2 (human) inhibition, counter-screen for CSN hits | shares compounds with CSN inh | recombinant MMP-2, FRET substrate fluorescence, 60 min | inhibition, % at 16.6 µM | 33% of 540 active | AID 720655;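 active = corrected plate-normalized z-score of 5 or more, or -5 or less, or inhibition of 15% or more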;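 also: plate controls were DMSO wells with enzyme for no effect and buffer wells lacking MMP-2 for full effect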
Target sequence (P08253 whole entry, looked up): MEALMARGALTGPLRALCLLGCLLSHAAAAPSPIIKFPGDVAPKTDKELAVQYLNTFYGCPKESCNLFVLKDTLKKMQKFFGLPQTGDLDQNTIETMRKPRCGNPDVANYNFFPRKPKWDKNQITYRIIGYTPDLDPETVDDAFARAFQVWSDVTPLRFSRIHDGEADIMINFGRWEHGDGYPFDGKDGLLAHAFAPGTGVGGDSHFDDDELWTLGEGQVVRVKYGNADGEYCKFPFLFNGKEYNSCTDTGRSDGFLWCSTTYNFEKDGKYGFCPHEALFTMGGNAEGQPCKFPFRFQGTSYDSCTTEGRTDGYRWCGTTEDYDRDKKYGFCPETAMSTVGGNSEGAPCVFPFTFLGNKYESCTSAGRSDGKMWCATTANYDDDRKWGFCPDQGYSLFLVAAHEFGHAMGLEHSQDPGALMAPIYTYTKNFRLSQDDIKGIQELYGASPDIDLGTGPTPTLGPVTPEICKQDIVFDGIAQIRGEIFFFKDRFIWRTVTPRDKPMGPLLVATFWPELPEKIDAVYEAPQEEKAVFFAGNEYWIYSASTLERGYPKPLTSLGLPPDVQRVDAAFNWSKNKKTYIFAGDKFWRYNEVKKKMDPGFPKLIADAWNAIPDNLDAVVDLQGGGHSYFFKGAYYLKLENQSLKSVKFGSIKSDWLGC
Thrombin counter = counter-screen for CSN deneddylation inhibitors: bovine thrombin inhibition; shares compounds with CSN inh; bovine thrombin cleavage of Ub4-pepOG, fluorescence polarization; inhibition, % at 16.6 µM; 49% of 540 active; AID 720656;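 active = inhibition at or above a set limit, with a fluorescence interference ratio between 0.5 and a set maximum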
* = called active by the depositor; nt = not tested or not shown; + = active, no number.

SMILES	HNF4A DNA FP	TPT1 inhibitor	IDE cell activ	IDE inh	CSN inh	Rpn11 block	CSN deneddyl val	MMP-2 counter	Thrombin counter
CCCCCCCCN1C(=O)[C@H](CC(=O)NCc2cccc3ccccc23)C[C@@]2(C(=O)OC)CC(C)(C)CC=C12	3.2	nt	nt	nt	0.7	nt	nt	nt	nt
C=CCn1c(O)c(N=Nc2ccccc2)c2ccccc21	0.1	0.8	2.8	-1.0	5.8	2.0	nt	nt	nt
O=C(CN1CCCCC1)Nc1ccccc1	-23.8	-0.7	0.0	3.2	4.1	-1.6	nt	nt	nt
COc1ccc(C(=O)NCCN2CCC(n3c(=O)[nH]c4ccccc43)CC2)cc1F	4.1	nt	nt	nt	8.5	nt	nt	nt	nt
Cc1cccc(C)c1NC(=O)C1(C)CSCC(=O)N1C1CCN(Cc2ccccc2)CC1 (stereo not given)	-3.1	nt	nt	nt	2.8	nt	nt	nt	nt
Cc1ccc(CNc2ccc(O)cc2)cc1	1.2	nt	3.3	nt	38.4*	-6.4	86.9*	0.2	-30.0
O=C(O)CSc1nc2sc3c(c2c(=O)n1Cc1ccccc1)CCCCC3	-4.7	1.1	0.9	-0.9	-0.1	-18.8	nt	nt	nt
Cc1ccc(S(=O)(=O)N2CC3C(=O)C[C@@H](c4ccccc4)N(S(=O)(=O)c4ccc(CCCOCCOCCNC(=O)OC(C)(C)C)cc4)C3CC2c2ccccc2)cc1 (stereo not given in full)	-1.2	nt	nt	nt	-2.5	nt	nt	nt	nt
C[n+]1cccc2c(Br)ccc([O-])c21	-1.2	-3.6	7.0	1.9	44.8*	4.1	103.1*	3.5	-10.1
CCCc1ccc(O)c(N=Cc2cc(Br)cc(OCC)c2O)c1	10.6	6.0	-2.6	-2.7	37.5*	24.1	88.6*	-5.0	45.9*
OC(c1ccc(F)c(F)c1)c1nc(-c2cnc3ccccc3c2)cs1 (stereo not given)	5.1	nt	nt	nt	2.6	-1.7	nt	nt	nt
O=C(COc1ccc(Cl)cc1Cl)Nc1ccc(C(=O)Nc2ccccc2C(=O)O)cc1	-4.8	-1.2	3.4	-3.3	51.6*	6.6	75.0*	19.5*	5.6
Cc1cc(-c2csc(NC(=O)c3ccc(=O)[nH]c3)n2)c(C)n1Cc1ccco1	-52.6	8.1	-1.1	6.7	39.6*	19.7	98.4*	8.0	-0.8
Cc1cc2c(SCC(=O)Nc3cccc(O)c3)ncnc2s1	-20.3	nt	5.6	nt	35.7*	36.1	84.9*	12.5	0.8
COc1cccc(/C=N/NC(=O)CSc2ccccc2C)c1O	-2.0	0.1	6.4	-2.2	99.8*	1.5	111.9*	9.9	1.4
NS(=O)(=O)c1ccc(CCNC(=O)COc2ccc3c4c(c(=O)oc3c2)CCC4)cc1	3.1	0.9	4.9	3.1	2.2	-4.8	nt	nt	nt
C=CCn1c(O)c(N=Nc2ccccc2O)c2ccccc21	84.1*	nt	-10.8	10.6	47.2*	nt	+	-5.7	32.5*
Cc1cc(/C=N/NC(=O)C(O)(c2ccccc2)c2ccccc2)c(C)n1-c1cccc(C(=O)O)c1	-6.1	14.6	6.5	-2.3	40.8*	36.8	59.1*	8.5	7.1
C[C@H](CO)N1C[C@H](C)[C@H](CN(C)C(=O)C2CC2)OCc2cnnn2CCCC1=O	-5.9	nt	nt	nt	1.7	-4.0	nt	nt	nt
COc1cccc(NC(=O)Nc2cccnc2)c1	-1.6	-3.6	-3.2	-11.7	-6.0	-3.6	nt	nt	nt
CC1(C)CC(=O)C(C=Nc2ccc(N)cc2)=C(O)C1	0.8	-3.7	2.5	-0.1	-6.6	5.6	nt	nt	nt
O=C1NC[C@H](CCCCN2C[C@H](Cc3ccc(O)cc3)N(CCC3CCCCC3)C(=O)C2=O)N(CCc2ccc(O)cc2)C1=O	-1.5	nt	nt	nt	-1.6	nt	nt	nt	nt
Cc1ccc(NC(=O)Cn2c(C)cc(C)c(C#N)c2=O)c(Cl)c1	0.7	-4.2	-7.5	7.1	3.3	-12.3	nt	nt	nt
Cc1cc(C(=O)O)ccc1-c1ccc(/C=C2\NC(=O)N(Cc3ccc(F)cc3)C2=O)o1	-17.1	1.1	-0.7	-4.2	35.6*	-8.3	nt	17.3*	15.8*
[N-]=[N+]=NC(c1ccccc1)C(NC(=O)c1cc(C(F)(F)F)cc(C(F)(F)F)c1)c1ccccc1 (stereo not given)	4.0	nt	nt	nt	-1.9	nt	nt	nt	nt
SMILES	HNF4A DNA FP	TPT1 inhibitor	IDE cell activ	IDE inh	CSN inh	Rpn11 block	CSN deneddyl val	MMP-2 counter	Thrombin counter
O=C(O)CSc1cc(C(=O)c2ccccc2O)cn2c(=O)c3c4c(sc3nc12)CCCC4	-31.2	nt	-5.9	nt	43.0*	-12.3	30.9	41.5*	-20.6
O=C(NCc1cc(C(F)(F)F)ccc1Cl)c1cccc2c1C(=O)c1ccc(N3CCC(N4CCCCC4)CC3)cc1S2(=O)=O	139.6*	nt	nt	nt	81.6*	nt	-38.4	-18.0	45.6*
COc1cc(-c2nnc(SCc3cc(=O)oc4cc(O)c(O)cc34)o2)cc(OC)c1OC	-49.2	9.1	-6.8	-4.3	47.3*	-14.9	nt	31.6*	33.7*
N#Cc1c(N2CCCC(O)C2)nc(N)c2c(N)nc3c(c12)CC(=O)N3C12CC3CC(CC(C3)C1)C2 (stereo not given)	27.6	7.5	-0.2	-0.9	52.3*	27.5	93.5*	4.0	-43.1
Cc1ccc(/C=C2\SC(=S)N(CC3CCCO3)C2=O)o1 (stereo not given)	16.1	24.0	-2.9	7.0	73.8*	nt	102.7*	32.8*	34.2*
CN(C)c1ccc2cc(S(=O)(=O)O)cc(O)c2c1	-17.7	nt	-2.8	nt	35.2*	-7.0	74.9*	4.3	1.4
COc1cc(/C=N/N2C(=O)CSC2=S)cc(Br)c1O	75.8*	nt	-94.6	nt	117.8*	nt	-52.1	24.1*	88.5*
Cc1c(Br)c(=O)oc2c(Br)c(O)c(O)cc12	-41.8	0.5	1.6	8.6	39.5*	15.4	nt	10.7	29.0*
CC1=C(C(=O)OC(C)C)C(c2ccc(Cl)cc2)n2c(s/c(=C\c3ccc(OCC(=O)O)cc3)c2=O)=N1 (stereo not given)	-18.0	nt	-2.8	nt	83.8*	nt	-1.8	-1.1	11.8
O=[N+]([O-])C(=C1SCCS1)C(=C(Cl)Cl)N1CCCCC1	3.0	-6.4	-4.6	1.7	-5.0	-1.0	nt	nt	nt
CC(C)CN1C(=O)CSCC1(C)C(=O)NCc1ccccc1 (stereo not given)	-2.7	nt	nt	nt	-4.6	nt	nt	nt	nt
O=C(N/N=C\C=C\c1ccco1)c1cc(-c2ccc3ccccc3c2)n[nH]1	-7.8	5.2	-6.0	0.1	43.0*	4.9	96.4*	11.4	-8.9
Cc1ccc(/C=c2/sc3nnc(-c4ccccc4Cl)n3c2=O)o1	6.4	8.9	-3.3	3.5	16.0	15.9	nt	nt	nt
Cc1ccccc1CN1C(=O)CSCC1(C)C(=O)NC(C)C (stereo not given)	2.2	nt	nt	nt	-2.6	nt	nt	nt	nt

Screening data (PubChem BioAssay)
